Test [1] addresses T1, Kelch-like ECH-associated protein 1 (Homo sapiens, UniProt Q14145). Briefly: Binding affinity to KEAP1 kelch domain in cytoplasm of human NCM460 cells at 10 uM after 10 hrs by DAPI staining based confocal microscopic analysis. The format is cell-based. Summed up: (§1)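 NCM460 colonic cells exposed to the FITC probe at 10 µM for 10 h, then fixed. Keap1 primary antibody applied overnight at 4 °C, then Alexa Fluor-labelled goat anti-rabbit secondary for 1 h at 37 °C. Nuclei stained with DAPI. Imaged by laser scanning confocal microscopy at excitation 570 and 340 nm for co-localization. Three separate experiments.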

Test [2] addresses T1, Kelch-like ECH-associated protein 1. Briefly: Binding affinity to human KEAP1 kelch domain (322 to 609 residues) expressed in Escherichia coli Arctic(DE3) cells at 0.05 mM by isothermal titration calorimetry. The procedure, abridged: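 ITC at 25 °C. Lyophilized Keap1 Kelch domain and the FITC probe both dissolved in 10 mM HEPES pH 7.4. Nineteen 2 µL injections of 0.05 mM probe, 2.5 min apart, stirred at 750 rpm, into cell holding 0.005 mM Kelch domain. Kd obtained from a 1:1 binding model fit.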
(ITC needs no label: the signal is the heat of the interaction.)

Test [3] shares this target. Briefly: Binding affinity to KEAP1 kelch domain in nucleus of human NCM460 cells at 10 uM after 10 hrs by DAPI staining based confocal microscopic analysis. The format is cell-based. The procedure, abridged: as §1
The target is the same in test [4]. Briefly: Inhibition of FITC-labeled 9-mer Nrf2 peptide amide binding to human KEAP1 kelch domain (322 to 609 residues) expressed in Escherichia coli Arctic(DE3) cells incubated for 30 mins by fluorescence polarization assay. For orientation: Polarisation of emitted light reports the rotation of a fluorescent probe.
Test [5] has the same target. Briefly: Binding affinity to human KEAP1 kelch domain (322 to 609 residues) expressed in Escherichia coli Arctic(DE3) cells assessed as dissociation constant by biolayer interferometry method. Summed up:
(§2)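 Biotinylated probe immobilized on super streptavidin biosensor tips. Sequence: baseline, loading, second baseline, Keap1 Kelch domain association (kon), then dissociation (koff). Six Keap1 concentrations tested, all at 30 °C. Kinetic constants fitted from the sensorgrams, and Kd taken as koff/kon.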

For test [6] the target is unchanged. Briefly: Binding affinity to human KEAP1 kelch domain (322 to 609 residues) expressed in Escherichia coli Arctic(DE3) cells assessed as association constant by biolayer interferometry method. The procedure, abridged:
as §2
For orientation: BLI is a label-free optical method that tracks binding on a fibre tip over time.

Test [7] shares this target. Briefly: Binding affinity to KEAP1 kelch domain in human NCM460 cells after 2 hrs by Western blot based affinity pulldown assay. The format is cell-based. Summed up:
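Streptavidin magnetic beads loaded with the biotin probe (50 µg/100 µL), 30 min at 4 °C, then free sites blocked with biotin. Beads incubated with NCM460 colonic cell lysate for 2 h at 4 °C with rotation and washed with TBS. Bound protein eluted in buffer with 2% SDS at 95 °C for 5 min. Analysed by SDS-PAGE and western blot with anti-Keap1 antibody.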

The target is the same in test [8]. Briefly: Binding affinity to human KEAP1 kelch domain (322 to 609 residues) expressed in Escherichia coli Arctic(DE3) cells by biolayer interferometry method. Summed up: as §2

Molecules are shown by their SMILES. pEC50, pIC50, pKd: −log10 of the molar value. Active and inactive are the calls of the source. No cut-off for these calls is given here.

T1 sequence (Q14145 whole entry, the tested form may be a part): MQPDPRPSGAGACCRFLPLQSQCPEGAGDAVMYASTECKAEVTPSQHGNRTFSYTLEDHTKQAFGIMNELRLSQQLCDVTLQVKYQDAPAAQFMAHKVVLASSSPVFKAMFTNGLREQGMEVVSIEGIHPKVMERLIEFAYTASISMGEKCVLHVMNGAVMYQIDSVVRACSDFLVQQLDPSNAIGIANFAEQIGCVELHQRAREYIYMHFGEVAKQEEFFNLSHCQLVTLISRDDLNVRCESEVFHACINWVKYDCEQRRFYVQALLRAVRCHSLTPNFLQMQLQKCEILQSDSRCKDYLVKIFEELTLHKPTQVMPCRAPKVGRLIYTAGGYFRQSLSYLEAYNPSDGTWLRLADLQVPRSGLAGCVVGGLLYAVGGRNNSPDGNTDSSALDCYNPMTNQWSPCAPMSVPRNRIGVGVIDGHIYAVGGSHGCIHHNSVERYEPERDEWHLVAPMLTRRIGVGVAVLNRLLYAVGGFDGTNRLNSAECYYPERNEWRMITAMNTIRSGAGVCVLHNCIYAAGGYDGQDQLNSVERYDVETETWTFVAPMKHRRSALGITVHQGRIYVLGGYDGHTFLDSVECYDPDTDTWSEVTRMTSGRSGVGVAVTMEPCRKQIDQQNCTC

Regarding `COc1ccc(S(=O)(=O)N(CC(=O)O)c2ccc(N(CC(=O)O)S(=O)(=O)c3ccc(NC(=O)CCCC(=O)NCCNC(=S)Nc4ccc5c(c4)C(=O)OC54c5ccc(O)cc5Oc5cc(O)ccc54)cc3)c3ccccc23)cc1`, the result in test [1] and in test [3] was Active. Also, in test [2], the negative logarithm of the Kd (pKd) (in general, −log10 of the Kd, conventionally taken in molar units) was 7.54. The negative logarithm of the EC50 (pEC50) – broadly, −log10 of the EC50, conventionally taken in molar units – in test [4] was 7.83.

For `COc1ccc(S(=O)(=O)N(CC(=O)O)c2ccc(N(CC(=O)O)S(=O)(=O)c3ccc(NC(=O)CCCC(=O)NCCNC(=O)CCCC[C@@H]4SC[C@@H]5NC(=O)N[C@@H]54)cc3)c3ccccc23)cc1`, the K in test [5] was determined as 1.35 ×10⁻³ /s. In addition, the K in test [6] was 6.24 ×10⁴ /M/s. Also, the result in test [7] was Active. Also, the negative-log IC50 (pIC50) (commonly −log10 of the IC50, conventionally taken in molar units) in test [4] was 7.13. Also, in test [8], the Activity entry is “Dose-dependent effect” and the negative-log Kd (pKd) is 7.67.

In turn, `COc1ccc(S(=O)(=O)N(CC(=O)O)c2ccc(N(CC(=O)O)S(=O)(=O)c3ccc(NC(=O)CCCC(=O)NCCN)cc3)c3ccccc23)cc1` had a pIC50 in test [4] of 7.51.

The values are drawn from ChEMBL document CHEMBL4425151, “Design, Synthesis, and Initial Evaluation of Affinity-Based Small-Molecule Probes for Fluorescent Visualization and Specific Detection of Keap1” (J Med Chem, 2016).
